Data from ChEMBL document CHEMBL5058577, “EUbOPEN Chemogenomics Library 2 (Multiplex)” (2022).

Test system: U2OS
Assay: Multiplex assay against U2OS
Format: toxicity, cell-based
Settings: human
Outline: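 Per cents of healthy-nucleus cells form the tubulin, mitochondrial-mass and membrane-permeability phenotype values. Live cells were stained at seeding with Hoechst33342, BioTracker Green Microtubule Cytoskeleton Dye, MitoTracker Red and Annexin V Alexa Fluor 680. After compound addition they were imaged on a CQ1 microscope at 37°C and 5% CO2, and CellPathfinder machine-learning gating split them into Hoechst high-intensity objects or normal cells, normal cells into healthy, pyknosed or fragmented nuclei, and pyknosed cells into mitotic or apoptotic.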

[1] = 12 h, 1 µM, compound concentration 1 uM, replicate 1
[2] = 12 h, 1 µM, compound concentration 1 uM, replicate 2
[3] = 12 h, 10 µM, compound concentration 10 uM, replicate 1
[4] = 12 h, 10 µM, compound concentration 10 uM, replicate 2
[5] = 24 h, 1 µM, compound concentration 1 uM, replicate 1
[6] = 24 h, 1 µM, compound concentration 1 uM, replicate 2
[7] = 24 h, 10 µM, compound concentration 10 uM, replicate 1
[8] = 24 h, 10 µM, compound concentration 10 uM, replicate 2
[9] = 48 h, 1 µM, compound concentration 1 uM, replicate 1
[10] = 48 h, 1 µM, compound concentration 1 uM, replicate 2
[11] = 48 h, 10 µM, compound concentration 10 uM, replicate 1
[12] = 48 h, 10 µM, compound concentration 10 uM, replicate 2

`COC(c1ccccc1)(c1ccccc1)[C@H](Oc1nc(C)cc(C)n1)C(=O)O` [AMBRISENTAN] was tested, and the “Population Apoptotic (%)” value [1] was 95%, the “Population Fragmented Nuclei (%)” value [1] was 26% and the “Population Healthy Nuclei (%)” value [1] was 62%. The “Population Hoechst High Intensity Objects (%)” value [1] was 2%, the “Population Membrane Permeable-Phenotype (%)” value [1] was 3% and the “Population Mitochondria Different-Phenotype (%)” value [1] was 0%. The “Population Mitotic Cells (%)” value [1] was 4%, the “Population Normal (%)” value [1] was 97% and the “Population Pyknosed Nuclei (%)” value [1] was 10%. The “Population Tubulin-Different-Phenotype (%)” value [1] was 1%, the “Total Cell Count” value [1] was 209 and the “Population Apoptotic (%)” value [2] was 100%. The “Population Fragmented Nuclei (%)” value [2] was 21%, the “Population Healthy Nuclei (%)” value [2] was 72% and the “Population Membrane Permeable-Phenotype (%)” value [2] was 8%. The “Population Mitochondria Different-Phenotype (%)” value [2] was 3%, the “Population Mitotic Cells (%)” value [2] was 0% and the “Population Pyknosed Nuclei (%)” value [2] was 5%. For the same molecule, the “Total Cell Count” value [2] was 87, the “Population Apoptotic (%)” value [3] was 61% and the “Population Fragmented Nuclei (%)” value [3] was 28%. For the same molecule, the “Population Healthy Nuclei (%)” value [3] was 63%, the “Population Hoechst High Intensity Objects (%)” value [3] was 2% and the “Population Membrane Permeable-Phenotype (%)” value [3] was 4%. For the same molecule, the “Population Mitochondria Different-Phenotype (%)” value [3] was 2%, the “Population Mitotic Cells (%)” value [3] was 38% and the “Population Normal (%)” value [3] was 97%. The “Population Pyknosed Nuclei (%)” value [3] was 7%, the “Population Tubulin-Different-Phenotype (%)” value [3] was 1% and the “Total Cell Count” value [3] was 232. For the same molecule, the “Population Apoptotic (%)” value [4] was 100%, the “Population Fragmented Nuclei (%)” value [4] was 19% and the “Population Healthy Nuclei (%)” value [4] was 72%. For the same molecule, the “Population Hoechst High Intensity Objects (%)” value [4] was 0%, the “Population Mitochondria Different-Phenotype (%)” value [4] was 0% and the “Population Mitotic Cells (%)” value [4] was 0%. The “Population Normal (%)” value [4] was 99%, the “Population Tubulin-Different-Phenotype (%)” value [4] was 0% and the “Total Cell Count” value [4] was 104. The “Population Apoptotic (%)” value [5] was 95%, the “Population Fragmented Nuclei (%)” value [5] was 27% and the “Population Healthy Nuclei (%)” value [5] was 63%. The “Population Hoechst High Intensity Objects (%)” value [5] was 0%, the “Population Membrane Permeable-Phenotype (%)” value [5] was 4% and the “Population Mitochondria Different-Phenotype (%)” value [5] was 1%. The “Population Mitotic Cells (%)” value [5] was 4%, the “Population Normal (%)” value [5] was 99% and the “Population Pyknosed Nuclei (%)” value [5] was 8%. The “Population Tubulin-Different-Phenotype (%)” value [5] was 1%, the “Total Cell Count” value [5] was 248 and the “Population Apoptotic (%)” value [6] was 100%. The “Population Fragmented Nuclei (%)” value [6] was 23%, the “Population Healthy Nuclei (%)” value [6] was 66% and the “Population Membrane Permeable-Phenotype (%)” value [6] was 1%. The “Population Mitochondria Different-Phenotype (%)” value [6] was 2%, the “Population Mitotic Cells (%)” value [6] was 0% and the “Population Pyknosed Nuclei (%)” value [6] was 10%. For the same molecule, the “Total Cell Count” value [6] was 111, the “Population Apoptotic (%)” value [7] was 84% and the “Population Fragmented Nuclei (%)” value [7] was 25%. The “Population Healthy Nuclei (%)” value [7] was 65%, the “Population Hoechst High Intensity Objects (%)” value [7] was 1% and the “Population Membrane Permeable-Phenotype (%)” value [7] was 7%. The “Population Mitochondria Different-Phenotype (%)” value [7] was 2%, the “Population Mitotic Cells (%)” value [7] was 16% and the “Population Normal (%)” value [7] was 98%. The “Population Pyknosed Nuclei (%)” value [7] was 9%, the “Population Tubulin-Different-Phenotype (%)” value [7] was 3% and the “Total Cell Count” value [7] was 273. The “Population Apoptotic (%)” value [8] was 80%, the “Population Fragmented Nuclei (%)” value [8] was 13% and the “Population Healthy Nuclei (%)” value [8] was 77%. The “Population Hoechst High Intensity Objects (%)” value [8] was 0%, the “Population Mitotic Cells (%)” value [8] was 20% and the “Population Normal (%)” value [8] was 100%. The “Population Pyknosed Nuclei (%)” value [8] was 8%, the “Population Tubulin-Different-Phenotype (%)” value [8] was 5% and the “Total Cell Count” value [8] was 115. The “Population Apoptotic (%)” value [9] was 89%, the “Population Fragmented Nuclei (%)” value [9] was 17% and the “Population Healthy Nuclei (%)” value [9] was 70%. The “Population Hoechst High Intensity Objects (%)” value [9] was 2%, the “Population Membrane Permeable-Phenotype (%)” value [9] was 2% and the “Population Mitochondria Different-Phenotype (%)” value [9] was 1%. For the same molecule, the “Population Mitotic Cells (%)” value [9] was 10%, the “Population Normal (%)” value [9] was 97% and the “Population Pyknosed Nuclei (%)” value [9] was 11%. The “Population Tubulin-Different-Phenotype (%)” value [9] was 0%, the “Total Cell Count” value [9] was 333 and the “Population Apoptotic (%)” value [10] was 93%. The “Population Healthy Nuclei (%)” value [10] was 72%, the “Population Membrane Permeable-Phenotype (%)” value [10] was 0% and the “Population Mitotic Cells (%)” value [10] was 6%. For the same molecule, the “Population Pyknosed Nuclei (%)” value [10] was 10%, the “Total Cell Count” value [10] was 151 and the “Population Apoptotic (%)” value [11] was 87%. For the same molecule, the “Population Fragmented Nuclei (%)” value [11] was 21%, the “Population Healthy Nuclei (%)” value [11] was 68% and the “Population Hoechst High Intensity Objects (%)” value [11] was 3%. The “Population Membrane Permeable-Phenotype (%)” value [11] was 4%, the “Population Mitochondria Different-Phenotype (%)” value [11] was 2% and the “Population Mitotic Cells (%)” value [11] was 12%. For the same molecule, the “Population Normal (%)” value [11] was 96%, the “Population Pyknosed Nuclei (%)” value [11] was 10% and the “Population Tubulin-Different-Phenotype (%)” value [11] was 3%. For the same molecule, the “Total Cell Count” value [11] was 388, the “Population Apoptotic (%)” value [12] was 81% and the “Population Fragmented Nuclei (%)” value [12] was 13%. For the same molecule, the “Population Healthy Nuclei (%)” value [12] was 79%, the “Population Hoechst High Intensity Objects (%)” value [12] was 0% and the “Population Membrane Permeable-Phenotype (%)” value [12] was 2%. For the same molecule, the “Population Mitochondria Different-Phenotype (%)” value [12] was 0%, the “Population Mitotic Cells (%)” value [12] was 18% and the “Population Normal (%)” value [12] was 100%. For the same molecule, the “Population Pyknosed Nuclei (%)” value [12] was 6%, the “Population Tubulin-Different-Phenotype (%)” value [12] was 2% and the “Total Cell Count” value [12] was 174.
